An excerpt weighted towards active compounds, which were near 1.5% of everything screened.
NTR1 agonist: NTR1 (human) agonism; P30989; 330,000 compounds, 0.17% hits; AID 493036; activation, % at 20 µM; NTR1-U2OS beta-arrestin-GFP spot imaging, agonist mode;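 active means activation at or above 40% of the spot to cytoplasm intensity ratio, with at least 20 cells analyzed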
HTR2A ag: agonists of mouse serotonin 5-HT2A receptor (HTR2A). CHO-K1 mHTR2A beta-arrestin complementation, luminescence; percent of 30 µM serotonin response. AID 624169. activation, % at 7.6 µM. P35363. 360,000 compounds, 0.66% hits;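 active means activation above a run cutoff, the mean activation of all tested compounds plus 3 SD, cut at about 14% in these data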
APJ antag: APJ receptor antagonism | AID 2521 | CHO-K1 APJ beta-arrestin complementation, luminescence | P35414 | inhibition, % at 20 µM | 330,000 compounds, 0.32% hits;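 active means inhibition above about 40% at 20 µM, limit read from the data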;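 further: cells challenged with 10 nM apelin-13 agonist together with compound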
APJ agonist: activates the human apelin receptor APJ. CHO-K1 APJ PathHunter beta-arrestin, luminescence; 0% DMSO wells, 100% apelin. P35414. AID 2520. 330,000 compounds, 0.11% hits. activation, % at 20 µM;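 active means activation more than six SD over the plate average, tested at 20 µM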
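system = engineered CHO-K1 APJ arrestin reporter cells | input = 1000 cells per well | timing = overnight seeding, 90 min compound at 25 °C, 1 h detection | measured by = enzyme-fragment complementation luminescence | read-out = beta-arrestin recruitment to APJ as agonist activity, luminescent signal | control set = negative DMSO alone, positive Apelin-13 at 10 nM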
CXCR6 block: blocks human CXCR6 beta-arrestin recruitment; O00574; CHO-K1 PathHunter CXCR6 beta-arrestin, luminescence; inhibition, % at 20 µM; 360,000 compounds, 0.36% hits; in the data active means inhibition above about 34%, passing the limit was not always enough;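 further: antagonist mode with CXCL16 agonist at 10 nM final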
Target sequence (O00574 whole entry, looked up): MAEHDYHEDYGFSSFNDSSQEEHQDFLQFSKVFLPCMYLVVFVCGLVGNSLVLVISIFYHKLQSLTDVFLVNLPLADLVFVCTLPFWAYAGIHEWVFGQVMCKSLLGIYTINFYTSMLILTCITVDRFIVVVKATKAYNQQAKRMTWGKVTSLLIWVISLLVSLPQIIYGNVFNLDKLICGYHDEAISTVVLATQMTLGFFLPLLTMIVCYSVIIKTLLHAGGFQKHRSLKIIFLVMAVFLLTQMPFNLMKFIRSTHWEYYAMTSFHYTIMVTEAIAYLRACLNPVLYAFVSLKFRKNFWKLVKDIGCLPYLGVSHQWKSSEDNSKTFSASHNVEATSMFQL
CCR6 antagonist: CCR6 (human) receptor antagonism. CHO-K1 CCR6 PathHunter beta-arrestin, luminescence, CCL20-stimulated. inhibition, % at 20 µM. P51684. AID 493098. 340,000 compounds, 0.49% hits;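 active means compounds whose inhibition of the agonist-driven luminescence signal at 20 µM reaches about 50%, limit read from the data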;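 further: cells stimulated with CCL20 at 14 nM final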
Target sequence (P51684 whole entry, looked up): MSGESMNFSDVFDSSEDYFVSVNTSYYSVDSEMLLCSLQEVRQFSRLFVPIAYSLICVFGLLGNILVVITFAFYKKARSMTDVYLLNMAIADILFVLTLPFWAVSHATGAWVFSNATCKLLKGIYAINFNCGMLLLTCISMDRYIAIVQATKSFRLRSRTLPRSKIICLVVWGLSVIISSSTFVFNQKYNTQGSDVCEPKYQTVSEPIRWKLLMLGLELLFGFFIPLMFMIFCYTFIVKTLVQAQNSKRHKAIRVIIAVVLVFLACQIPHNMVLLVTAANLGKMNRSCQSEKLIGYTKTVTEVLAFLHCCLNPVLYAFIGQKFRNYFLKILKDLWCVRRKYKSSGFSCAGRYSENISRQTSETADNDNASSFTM
APJ ag confirm: confirmation of human APJ apelin receptor agonists; shares compounds with APJ agonist; CHO-K1 APJ PathHunter beta-arrestin, luminescence; activation, % at 20 µM; 310 compounds, 10% hits;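 active means activation above 40%, taking the highest of four retests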
NTR1 ag conf: NTR1 (human) agonism, confirmed; activation, % at 20 µM; AID 504550; 480 compounds, 38% hits; shares compounds with NTR1 agonist; NTR1-U2OS beta-arrestin-GFP translocation imaging;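 active means mean activation at 20 µM of at least 40%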
Hits are given with their value; 0 = inactive; - = no result given.

SMILES | NTR1 agonist | HTR2A ag | APJ antag | APJ agonist | CXCR6 block | CCR6 antagonist | APJ ag confirm | others
Cc1ccc(-c2csc(-c3c[nH]c4ccccc34)n2)c(C)c1 | 45.5 | 0 | 0 | 0 | 0 | 0 | - | NTR1 ag conf=0
O=C(Nc1ccc(N2CCN(C(=O)c3cccs3)CC2)cc1)c1ccc([N+](=O)[O-])o1 | 0 | 0 | 0 | 29.4 | 0 | - | 0
C=C1CCC2C(C)(C)[C@H](O)CC[C@@]2(C)[C@@H]1COc1cc(=O)oc2ccccc12 (some centres undefined) | 0 | 0 | 0 | 0 | 0 | 0 | -
COc1ccc(OC)c(NC(=O)C(C)N2c3cccc4cccc(c34)S2(=O)=O)c1 (centres undefined) | 0 | 0 | 0 | 0 | 0 | 0 | -
CCOC(=O)c1ccc(NC(=O)c2nc[nH]c2C(=O)N[C@@H](C)C(=O)OC(C)(C)C)cc1 | 42.6 | 0 | 0 | 0 | 0 | 0 | - | NTR1 ag conf=0
CC(C)Nc1ccc(Nc2ccnc3cc4ccccc4cc23)cc1 | 51.2 | 0 | 0 | 23.9 | 0 | 0 | 0 | NTR1 ag conf=84.8
Cc1ccc(C(=O)N2CC(=O)Nc3ccc(F)cc3C2c2ccc(F)cc2)cc1[N+](=O)[O-] (centres undefined) | 0 | 0 | 0 | 0 | 0 | 0 | -
O=C(CC(c1ccccc1)c1cc(Br)ccc1O)NCCN1CCOCC1 (centres undefined) | 43 | 0 | 0 | 0 | 0 | 0 | - | NTR1 ag conf=0
Cc1ccc(NC(=O)CN2C(=O)CSc3ccc(S(=O)(=O)N4CCCCC4)cc32)cc1 | 0 | 0 | 0 | 0 | 0 | 0 | -
Cc1ccc(C(=O)Nc2ccc(NC(=O)c3cccs3)cc2)cc1[N+](=O)[O-] | 0 | 0 | 0 | 0 | 0 | 0 | -
COc1cccc(CN2CCN(Cc3cc(OC)c(OC)c(OC)c3)CC2)c1OC | 0 | 0 | 0 | 0 | 0 | 0 | -
O=C(N/N=C/c1cccc([N+](=O)[O-])c1O)C(O)(c1ccccc1)c1ccccc1 | 0 | 0 | 0 | 0 | 0 | 0 | -
Cc1n[nH]c(C)c1Sc1ccccc1[N+](=O)[O-] | 0 | 0 | 0 | 0 | 0 | 0 | -
N#C/C(=C\c1ccc(O)c([N+](=O)[O-])c1)c1nc2ccccc2s1 | - | 0 | - | - | 0 | 0 | -
O=C(COc1ccccc1[N+](=O)[O-])Nc1ccc(NC(=O)c2cc3ccccc3o2)cc1 | 40.0 | 0 | 0 | 0 | 0 | 0 | - | NTR1 ag conf=0
O=[N+]([O-])c1ccccc1/C=C/CN1CCN(Cc2ccc3c(c2)OCO3)CC1 | 0 | 0 | 0 | 0 | 0 | 0 | -
COc1nc(OC)nc(Oc2ccc(Cl)cc2[N+](=O)[O-])n1 | 0 | 0 | 0 | 0 | 0 | 0 | -
O=C(Nc1ncccc1O)c1ccc2c(c1)OCCO2 | 0 | 0 | 0 | 0 | 0 | 0 | -
CC1=NNC(=O)/C1=C\c1cn(-c2ccccc2)nc1-c1cccs1 | 83.4 | 0 | 0 | 25.5 | 0 | 0 | 0 | NTR1 ag conf=95.6
CC1=NOC(=O)/C1=C\c1ccc(-c2cc(Cl)ccc2Cl)o1 | 44.1 | 0 | 0 | 65.8 | 57.2 | 74.3 | 0 | NTR1 ag conf=65.2
N#C/C(=C\c1cn[nH]c1-c1ccc(Cl)cc1)C(=O)NCc1ccccc1 | 43.3 | 0 | 0 | 0 | 0 | 0 | - | NTR1 ag conf=0
Cc1ccc(NCc2ccc(O)c3ncccc23)cc1 | 0 | 0 | 0 | 0 | 0 | 0 | -
O=C(Nc1ccc(N2CCN(C(=O)c3ccco3)CC2)c(Cl)c1)c1cc2ccccc2o1 | 42.1 | 0 | 0 | 16.8 | 0 | 0 | 0 | NTR1 ag conf=63.4
Cc1ccc(-c2ccc(/C=C3\C(=O)ON=C3c3ccccc3)o2)c([N+](=O)[O-])c1 | 99.6 | 0 | 0 | 16.0 | 0 | 62.1 | 0 | NTR1 ag conf=85.1
CC(C)C[C@@H](CO)N(Cc1ccccc1)S(=O)(=O)N(Cc1ccccc1)[C@H](CO)CC(C)C | 50.4 | 0 | 0 | 11.3 | 0 | 0 | 0 | NTR1 ag conf=0
SMILES | NTR1 agonist | HTR2A ag | APJ antag | APJ agonist | CXCR6 block | CCR6 antagonist | APJ ag confirm | others
CC(=O)N1c2ccc(S(=O)(=O)N(C)CC(=O)NC(C)c3ccccc3)cc2CC1C (centres undefined) | 0 | 0 | 0 | 0 | 0 | 0 | -
O=C1CC(SCc2nc3ccccc3[nH]2)C(=O)N1c1cccc(Cl)c1 (centres undefined) | 0 | 0 | 0 | 0 | 0 | 0 | -
COc1ccc(OC)c(NC(=O)COC(=O)c2c3c(nc4ccccc24)CCCC3)c1 | 40.7 | 0 | 0 | 0 | 0 | 0 | - | NTR1 ag conf=0
CN(C)c1nc(Nc2ccc(F)cc2)nc(Oc2ccc(F)cc2)n1 | 0 | 0 | 0 | 0 | 0 | 0 | -
CCOC(=O)c1c(C)[nH]c(C(=O)OCC(=O)Nc2sccc2C(N)=O)c1C | 44.4 | 0 | 0 | 31.5 | 0 | 0 | 0 | NTR1 ag conf=41.0
CCn1c(SCC(=O)NC2=NCCS2)nnc1C(C)NC(=O)c1ccc(Cl)cc1 (centres undefined) | 41.9 | 0 | 0 | 0 | 0 | 0 | - | NTR1 ag conf=0
C#CCOCCOCCOCCNc1nc(N2CCN(C(=O)CCCCCCCCCCNC(=O)[C@H]([C@@H](C)CC)n3cc(CCCCCN)nn3)CC2)nc(N2CCN(C(=O)CCCCCCCCCCNC(=O)[C@H]([C@@H](C)CC)n3cc(CCCCN=C(N)N)nn3)CC2)n1 | 0 | 15.6 | 0 | 51.0 | 0 | - | 0
O=C(NNC(=O)c1ccccc1C(=O)O)c1ccc(S(=O)(=O)N2CCCCC2)cc1 | 0 | 0 | 0 | 0 | 0 | 0 | -
Clc1ccc(CN2CCc3c([nH]c4ccccc34)C2)cc1Cl | 65.1 | 0 | 0 | 85.2 | 0 | 0 | 0 | NTR1 ag conf=0
O=C(COc1ccccc1[N+](=O)[O-])Nc1ccc(N2CCN(C(=O)c3cccs3)CC2)cc1 | 0 | 0 | 0 | 16.5 | 0 | 0 | 0
Cc1oc(-c2ccccc2F)nc1CS(=O)CC(=O)NCc1ccc(F)cc1 (centres undefined) | 0 | 0 | 0 | 0 | 0 | 0 | -
COc1cccc(NC(=O)CN(C)C(=O)c2ccc(-c3ccccc3Cl)o2)c1 | 0 | 0 | 0 | 0 | 0 | 0 | -

Bioassay records deposited in PubChem by several laboratories.
